ChEMBL document CHEMBL4270599, “Synthesis of a 3'-C-ethynyl-β-d-ribofuranose purine nucleoside library: Discovery of C7-deazapurine analogs as potent antiproliferative nucleosides” (Eur J Med Chem, 2018)
pIC50: −log10 of the molar value.

Assays:
[1] = system: HT-29; experiment: Growth inhibition of human HT-29 cells assessed as cell growth at 10^-8 M incubated for 48 hrs by sulforhodamine B assay relative to control; type: functional; settings: HT-29, 48 h, read-out: Activity
[2] = system: TK-10; experiment: Growth inhibition of human TK10 cells assessed as cell growth at 10^-7 M incubated for 48 hrs by sulforhodamine B assay relative to control; type: functional; settings: TK-10, 48 h, read-out: Activity
[3] = system: HOP-62; experiment: Growth inhibition of human HOP62 cells assessed as cell growth at 10^-7 M incubated for 48 hrs by sulforhodamine B assay relative to control; type: functional; settings: HOP-62, 48 h, read-out: Activity
[4] = system: SK-MEL-28; experiment: Growth inhibition of human SK-MEL-28 cells assessed as cell growth at 10^-6 M incubated for 48 hrs by sulforhodamine B assay relative to control; type: functional; settings: SK-MEL-28, 48 h, read-out: Activity
[5] = system: RXF 393; experiment: Growth inhibition of human RXF393 cells assessed as cell growth at 10^-8 M incubated for 48 hrs by sulforhodamine B assay relative to control; type: functional; settings: RXF 393, 48 h, read-out: Activity
[6] = system: HCT-116; experiment: Growth inhibition of human HCT116 cells assessed as cell growth at 10^-8 M incubated for 48 hrs by sulforhodamine B assay relative to control; type: functional; settings: HCT-116, 48 h, read-out: Activity
[7] = system: HCT-15; experiment: Growth inhibition of human HCT15 cells assessed as cell growth at 10^-8 M incubated for 48 hrs by sulforhodamine B assay relative to control; type: functional; settings: HCT-15, 48 h, read-out: Activity
[8] = system: L1210; experiment: Antiproliferative activity against mouse L1210 cells after 48 hrs by Coulter counter method; type: functional, cell-based; settings: L1210, 48 h
Outline: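 Cell count assay in 96-well microtiter plates; (5–7.5) × 10⁴ tumor cells per well plus test compound. Cells proliferated at 37 °C in humidified CO₂-controlled atmosphere, 48 h for murine leukemia L1210, 72 h for human lymphocytic CEM and cervix carcinoma HeLa. Counted by Coulter counter; IC₅₀ is the concentration that inhibits proliferation by 50%.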

[9] = system: Malme-3M; experiment: Growth inhibition of human MALME-3M cells assessed as cell growth at 10^-8 M incubated for 48 hrs by sulforhodamine B assay relative to control; type: functional; settings: read-out: Activity
[10] = system: RXF 393; experiment: Cytotoxicity against human RXF393 cells after 48 hrs by SRB assay; type: functional; settings: RXF 393, 48 h
[11] = system: HCT-116; experiment: Growth inhibition of human HCT116 cells assessed as cell growth at 10^-5 M incubated for 48 hrs by sulforhodamine B assay relative to control; type: functional; settings: HCT-116, 48 h, read-out: Activity
[12] = system: UACC-62; experiment: Growth inhibition of human UACC62 cells assessed as cell growth at 10^-7 M incubated for 48 hrs by sulforhodamine B assay relative to control; type: functional; settings: UACC-62, 48 h, read-out: Activity
[13] = system: MDA-MB-468; experiment: Growth inhibition of human MDA-MB-468 cells assessed as cell growth at 10^-8 M incubated for 48 hrs by sulforhodamine B assay relative to control; type: functional; settings: MDA-MB-468, 48 h, read-out: Activity
[14] = system: NCI/ADR-RES; experiment: Growth inhibition of human NCI/ADR-RES cells assessed as cell growth at 10^-7 M incubated for 48 hrs by sulforhodamine B assay relative to control; type: functional; settings: read-out: Activity
[15] = system: SW-620; experiment: Growth inhibition of human SW620 cells assessed as cell growth at 10^-6 M incubated for 48 hrs by sulforhodamine B assay relative to control; type: functional; settings: SW-620, 48 h, read-out: Activity
[16] = system: SF-268; experiment: Growth inhibition of human SF268 cells assessed as cell growth at 10^-5 M incubated for 48 hrs by sulforhodamine B assay relative to control; type: functional; settings: SF-268, 48 h, read-out: Activity
[17] = system: HMEC-1; experiment: Antiproliferative activity against HMEC1 cells after 4 days by Coulter counter method; type: cell-based; settings: Homo sapiens, HMEC-1, 96 h
Outline: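 Primary HUVEC, primary HMVEC-d and the HMEC-1 line seeded at 20,000 cells/well in gelatin-coated plates in EC growth medium (EGM2). After overnight incubation, 5-fold compound dilutions added. Cells proliferated four days with compound, then trypsinized and counted by Coulter counter to derive IC₅₀.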

[18] = system: BT-549; experiment: Cytotoxicity against human BT549 cells after 48 hrs by SRB assay; type: functional; settings: BT-549, 48 h
[19] = system: SW-620; experiment: Growth inhibition of human SW620 cells assessed as cell growth at 10^-7 M incubated for 48 hrs by sulforhodamine B assay relative to control; type: functional; settings: SW-620, 48 h, read-out: Activity
[20] = system: ACHN; experiment: Growth inhibition of human ACHN cells assessed as cell growth at 10^-5 M incubated for 48 hrs by sulforhodamine B assay relative to control; type: functional; settings: read-out: Activity
[21] = system: M14; experiment: Growth inhibition of human M14 cells assessed as cell growth at 10^-8 M incubated for 48 hrs by sulforhodamine B assay relative to control; type: functional; settings: M14, 48 h, read-out: Activity
[22] = system: SN12C; experiment: Growth inhibition of human SN12C cells assessed as cell growth at 10^-4 M incubated for 48 hrs by sulforhodamine B assay relative to control; type: functional; settings: read-out: Activity
[23] = system: A549; experiment: Growth inhibition of human A549/ATCC cells assessed as cell growth at 10^-7 M incubated for 48 hrs by sulforhodamine B assay relative to control; type: functional; settings: A549, 48 h, read-out: Activity
[24] = system: HL-60(TB); experiment: Cytotoxicity against human HL-60(TB) cells after 48 hrs by SRB assay; type: functional; settings: HL-60, 48 h; for CC50: read-out: pLC50 (the source's name) (converted)
[25] = system: SNB-19; experiment: Growth inhibition of human SNB19 cells assessed as cell growth at 10^-6 M incubated for 48 hrs by sulforhodamine B assay relative to control; type: functional; settings: SNB-19, 48 h, read-out: Activity
[26] = system: MDA-MB-231; experiment: Growth inhibition of human MDA-MB-231 cells assessed as cell growth at 10^-5 M incubated for 48 hrs by sulforhodamine B assay relative to control; type: functional; settings: MDA-MB-231, 48 h, read-out: Activity
[27] = system: RPMI-8226; experiment: Growth inhibition of human RPMI8226 cells assessed as cell growth at 10^-6 M incubated for 48 hrs by sulforhodamine B assay relative to control; type: functional; settings: RPMI-8226, 48 h, read-out: Activity
[28] = system: PC-3; experiment: Growth inhibition of human PC3 cells assessed as cell growth at 10^-4 M incubated for 48 hrs by sulforhodamine B assay relative to control; type: functional; settings: PC-3, 48 h, read-out: Activity
[29] = system: MDA-MB-231; experiment: Growth inhibition of human MDA-MB-231 cells assessed as cell growth at 10^-4 M incubated for 48 hrs by sulforhodamine B assay relative to control; type: functional; settings: MDA-MB-231, 48 h, read-out: Activity
[30] = system: DU-145; experiment: Growth inhibition of human DU145 cells assessed as cell growth at 10^-4 M incubated for 48 hrs by sulforhodamine B assay relative to control; type: functional; settings: DU-145, 48 h, read-out: Activity
[31] = read-out: LC50 (the source's name)

Row | SMILES | growth at 0.01 µM [1] [%] | growth at 0.1 µM [2] [%] | growth at 0.1 µM [3] [%] | growth at 1 µM [4] [%] | growth at 0.01 µM [5] [%] | growth at 0.01 µM [6] [%] | growth at 0.01 µM [7] [%] | pIC50 [8] | growth at 0.01 µM [9] [%] | TGI ([10]; read-out: TGI) [nM] | growth at 10 µM [11] [%] | growth at 0.1 µM [12] [%] | growth at 0.01 µM [13] [%] | growth at 0.1 µM [14] [%] | growth at 1 µM [15] [%] | growth at 10 µM [16] [%] | pIC50 [17] | TGI ([18]; read-out: TGI) [µM] | growth at 0.1 µM [19] [%] | growth at 10 µM [20] [%] | other results
1 | C#C[C@@]1(O)[C@@H](CO)O[C@@H](n2cc(Cl)c3c(N)ncnc32)[C@@H]1O | 83 to 92 | 100 to 101 | 74 to 86 | 32 to 43 | 101 to 108 | 67 to 73 | 78 to 80 | 7.85 | 93 to 100 | 813 to 2010 | 4 | 75 to 81 | 97 to 103 | 37 to 40 | 2 to 7 | 2 to 7 | 8.46 | 0.64 to 0.685 | 34 to 50 | -30 | GI50 ([10]; read-out: GI50): 299 to 485 nM; CC50 ([10]; read-out: pLC50 (the source's name) (converted)): > 100 µM; GI50 ([18]; read-out: GI50): 223 to 228 nM; growth at 0.01 µM [21]: 93 to 94%; growth at 100 µM [22]: 1%; growth at 0.1 µM [23]: 61 to 77%; GI50 ([24]; read-out: GI50): 34.1 to 84 nM; TGI ([24]; read-out: TGI): 0.197 to 0.317 µM; CC50 [24]: > 100 µM
2 | C#C[C@@]1(O)[C@@H](CO)O[C@@H](n2cc(F)c3c(N)ncnc32)[C@@H]1O | 96 | 102 | 101 | 72 | 94 | 98 | 97 | 7.46 | 103 | 2990 | -9 | 91 | 92 | 76 | 4 | 7 | 7.21 | 4.18 | 61 | 2 | growth at 1 µM [25]: 39%; growth at 10 µM [26]: -24%; CC50 [10, 31]: > 100 µM; GI50 ([10]; read-out: pGI50 (converted)): 724 nM; TGI ([10]; read-out: pTGI (converted)): 3020 nM; growth at 1 µM [27]: 1%; growth at 100 µM [28]: -31%; growth at 100 µM [29]: -35%; CC50 [18, 31]: > 100 µM; GI50 ([18]; read-out: pGI50 (converted)): 851 nM; TGI ([18]; read-out: pTGI (converted)): 4.17 µM; growth at 0.01 µM [21]: 101%; growth at 100 µM [22]: -24%; growth at 0.1 µM [23]: 92%; TGI ([24]; read-out: TGI): 3.53 µM; GI50 ([24]; read-out: pGI50 (converted)): 437 nM; CC50 [24]: > 100 µM; TGI ([24]; read-out: pTGI (converted)): 3.55 µM; growth at 100 µM [30]: -4%
